Data published in ChEMBL document CHEMBL1138354, “2-(2'-((dimethylamino)methyl)-4'-(fluoroalkoxy)-phenylthio)benzenamine derivatives as serotonin transporter imaging agents” (J Med Chem, 2007).
pKi: −log10 of the molar value.

Legend:
[1] = target: Sodium-dependent dopamine transporter (Homo sapiens, UniProt Q01959); assay: Displacement of [125I]N-(3'-iodopropen-2'yl)-2-beta-carbomethoxy-3-beta-(4-chlorophenyl)tropane from DAT expressed in LLCPK1 cells; format: cell-based, LLC-PK1
How it was run: (§1)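 Membrane homogenates from LLC-PK1 cells, each line overexpressing one transporter. Membranes (30–80 μg protein) in 50 mM Tris-HCl pH 7.4, 120 mM NaCl, 5 mM KCl, 0.1% BSA. Radioligands: 0.09 nM for SERT, 0.06 nM for DAT, 0.06 nM for NET. Competitor at 8–10 concentrations, 10⁻¹⁰ to 10⁻⁵ M. Incubated 1 hr at room temperature. Filtered on PEI-presoaked glass fiber and gamma counted. Ki from nonlinear regression, n = 3.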

[2] = target: Sodium-dependent serotonin transporter (Homo sapiens, UniProt P31645); assay: Displacement of [125I]5-iodo-2-[[2,2-[(dimethylamino)methyl]phenyl]thio]benzyl alcohol from SERT expressed in LLCPK1 cells; format: cell-based, LLC-PK1; how it was run: as §1
[3] = target: Sodium-dependent noradrenaline transporter (Homo sapiens, UniProt P23975); assay: Displacement of [125I]iodonisoxetine from NET expressed in LLCPK1 cells; format: cell-based, LLC-PK1; how it was run: as §1
[4] = Partition coefficient, log P at pH 7.4; format: physicochemical; details: octanol/water
Nucleic Acid [5] = assay: Ratio of drug level in hypothalamus to cerebellum in rat after 120 mins; format: ADME, tissue-based; details: in vivo, 2 h
How it was run: (§2)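 Rats, 3 per group, given ¹⁸F tracer (10–100 μCi, 0.2 ml sterile water with 1 mg/mL BSA) into the femoral vein under isoflurane. Brain regions, including hypothalamus, striatum and cerebellum, dissected, weighed and counted. % dose/g calculated against a 1% diluted aliquot of the dose. Region/cerebellum ratio is region %dose/g divided by cerebellum %dose/g. SD of the ratio propagated from both means and SDs.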

Brain [6] = assay: Biodistribution in iv dosed rat brain after 30 mins; format: ADME, organism-based; details: in vivo, 0.5 h
How it was run: (§3)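 [18F]-labeled tracer was given to rats under isoflurane anesthesia: 0.2 ml sterile water with 1 mg/mL BSA and 10–100 μCi, into the femoral vein. Three rats per group. Animals were killed by cervical dislocation under anesthesia at the stated time. Organs were removed, weighed and counted. Uptake was calculated as percent dose against a 1% aliquot of the injected dose counted alongside.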

Brain [7] = assay: Biodistribution in iv dosed rat brain after 120 mins; format: ADME, organism-based; details: in vivo, 2 h; how it was run: as §3
Nucleic Acid [8] = assay: Ratio of drug level in hypothalamus to cerebellum in rat after 30 mins; format: ADME, tissue-based; details: in vivo, 0.5 h; how it was run: as §2

Sequence of Sodium-dependent dopamine transporter (Q01959 whole entry): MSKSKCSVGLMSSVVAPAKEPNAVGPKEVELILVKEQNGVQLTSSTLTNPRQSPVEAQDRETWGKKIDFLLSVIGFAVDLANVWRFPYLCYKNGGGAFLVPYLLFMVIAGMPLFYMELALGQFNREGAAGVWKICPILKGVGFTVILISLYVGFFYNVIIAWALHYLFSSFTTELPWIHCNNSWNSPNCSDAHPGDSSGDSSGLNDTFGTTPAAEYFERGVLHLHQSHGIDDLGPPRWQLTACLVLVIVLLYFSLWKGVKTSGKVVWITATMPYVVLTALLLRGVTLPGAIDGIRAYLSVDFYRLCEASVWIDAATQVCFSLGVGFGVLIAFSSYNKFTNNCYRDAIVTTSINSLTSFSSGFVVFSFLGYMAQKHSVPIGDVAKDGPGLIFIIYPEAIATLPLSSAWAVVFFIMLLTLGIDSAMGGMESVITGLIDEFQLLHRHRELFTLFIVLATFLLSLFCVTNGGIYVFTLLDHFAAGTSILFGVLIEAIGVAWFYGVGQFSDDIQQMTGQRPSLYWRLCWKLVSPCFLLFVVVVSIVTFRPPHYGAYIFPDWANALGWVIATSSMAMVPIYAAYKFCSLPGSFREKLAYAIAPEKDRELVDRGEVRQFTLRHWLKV
Sequence of Sodium-dependent noradrenaline transporter (P23975 whole entry): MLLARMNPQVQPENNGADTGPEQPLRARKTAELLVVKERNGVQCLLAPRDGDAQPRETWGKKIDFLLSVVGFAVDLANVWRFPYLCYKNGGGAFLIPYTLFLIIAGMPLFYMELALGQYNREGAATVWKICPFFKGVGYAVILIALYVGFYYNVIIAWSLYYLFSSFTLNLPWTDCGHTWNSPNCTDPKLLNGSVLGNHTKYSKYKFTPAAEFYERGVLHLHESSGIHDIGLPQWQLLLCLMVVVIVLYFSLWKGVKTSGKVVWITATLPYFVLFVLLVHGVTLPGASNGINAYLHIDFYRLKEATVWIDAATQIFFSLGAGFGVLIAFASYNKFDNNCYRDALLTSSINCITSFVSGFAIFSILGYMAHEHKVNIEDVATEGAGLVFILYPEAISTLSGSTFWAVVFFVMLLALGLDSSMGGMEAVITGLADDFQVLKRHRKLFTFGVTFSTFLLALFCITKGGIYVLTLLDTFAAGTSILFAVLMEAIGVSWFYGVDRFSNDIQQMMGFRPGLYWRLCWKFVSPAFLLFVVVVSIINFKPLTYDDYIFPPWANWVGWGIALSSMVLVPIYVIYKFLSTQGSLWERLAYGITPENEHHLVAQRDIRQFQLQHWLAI
Sequence of Sodium-dependent serotonin transporter (P31645 whole entry): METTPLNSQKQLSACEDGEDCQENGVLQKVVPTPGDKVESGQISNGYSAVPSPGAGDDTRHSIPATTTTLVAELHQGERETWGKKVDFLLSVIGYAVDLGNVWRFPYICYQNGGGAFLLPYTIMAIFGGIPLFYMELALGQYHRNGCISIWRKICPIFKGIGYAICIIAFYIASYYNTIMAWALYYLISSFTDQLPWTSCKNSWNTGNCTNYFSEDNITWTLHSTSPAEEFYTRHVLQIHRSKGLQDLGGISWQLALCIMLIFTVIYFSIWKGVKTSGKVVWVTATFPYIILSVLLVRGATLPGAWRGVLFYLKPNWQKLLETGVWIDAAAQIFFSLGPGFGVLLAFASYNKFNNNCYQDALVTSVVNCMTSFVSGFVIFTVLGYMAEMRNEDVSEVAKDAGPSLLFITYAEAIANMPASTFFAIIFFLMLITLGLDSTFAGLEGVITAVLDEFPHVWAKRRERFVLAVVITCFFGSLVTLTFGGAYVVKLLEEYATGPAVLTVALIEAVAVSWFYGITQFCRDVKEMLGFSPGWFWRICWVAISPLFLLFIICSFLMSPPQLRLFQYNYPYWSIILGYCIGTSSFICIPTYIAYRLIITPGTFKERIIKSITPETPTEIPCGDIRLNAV

Row | Structure (SMILES) | pKi [1] | pKi [2] | pKi [3] | logD [4] | Ratio (Nucleic Acid [5]) | Drug uptake (Brain [6]) | Drug uptake (Brain [7]) | Ratio (Nucleic Acid [8])
1 | CN(C)Cc1cc(OCCO)ccc1Sc1ccc(F)cc1N | < 6.00 | 8.92 | 7.25 |  |  |  |  | 
2 | CN(C)Cc1cc(OCC[18F])ccc1Sc1ccc(Cl)cc1N |  |  |  | 2.71 |  |  |  | 
3 | CN(C)Cc1cc(OCCF)ccc1Sc1ccc(Br)cc1N | < 6.00 | 10.30 | 6.94 |  | 3.7 | 1.88 %ID | 2.16 %ID | 2.04
4 | CN(C)Cc1cc(OCCCO)ccc1Sc1ccc(Br)cc1N | < 6.00 | 9.68 | 6.55 |  |  |  |  | 
5 | CN(C)Cc1cc(OCCC[18F])ccc1Sc1ccc(Br)cc1N |  |  |  | 3.3 |  |  |  | 
6 | CN(C)Cc1cc(OCCC[18F])ccc1Sc1ccc(F)cc1N |  |  |  | 2.65 |  |  |  | 
7 | CN(C)Cc1cc(OCCCF)ccc1Sc1ccc(F)cc1N | < 6.00 | 9.02 | 7.02 |  | 4.36 | 1.43 %ID | 1.32 %ID | 2.66
8 | CN(C)Cc1cc(OCCCF)ccc1Sc1ccc(Br)cc1N | < 6.00 | 9.82 | < 6.00 |  | 4.17 | 1.12 %ID | 1.15 %ID | 1.93

The next lines start with the values.

Row | pKi [1] | pKi [2] | pKi [3] | logD [4] | Ratio (Nucleic Acid [5]) | Drug uptake (Brain [6]) | Drug uptake (Brain [7]) | Ratio (Nucleic Acid [8]) | Structure (SMILES)
9 | 6.07 | 10.52 | 7.01 |  | 3.77 | 1.72 %ID | 1.46 %ID | 2.36 | CN(C)Cc1cc(OCCF)ccc1Sc1ccc(Cl)cc1N
10 | 6.18 | 7.77 | 7.48 |  |  |  |  |  | CN(C)Cc1cc(O)ccc1Sc1ccccc1N
11 | 6.35 | 8.89 | 8.15 |  |  |  |  |  | CN(C)Cc1cc(OCCCO)ccc1Sc1ccccc1N
12 | < 6.00 | 10.00 | 7.43 |  | 4.34 | 2.23 %ID | 2.57 %ID | 2.78 | CN(C)Cc1cc(OCCF)ccc1Sc1ccc(F)cc1N
13 | 6.45 | 8.96 | 7.96 |  |  |  |  |  | CN(C)Cc1cc(OCCO)ccc1Sc1ccccc1N
14 | 6.47 | 9.60 | 8.12 |  | 7.83 | 1.85 %ID | 0.63 %ID | 3.79 | CN(C)Cc1cc(OCCF)ccc1Sc1ccccc1N
15 |  |  |  | 2.47 |  |  |  |  | CN(C)Cc1cc(OCC[18F])ccc1Sc1ccc(F)cc1N
16 | 6.52 | 8.85 | 7.92 |  | 7.67 | 1.23 %ID | 0.59 %ID | 3.5 | CN(C)Cc1cc(OCCCF)ccc1Sc1ccccc1N
17 |  |  |  | 2.54 |  |  |  |  | CN(C)Cc1cc(OCCC[18F])ccc1Sc1ccccc1N
18 | 6.24 | 8.30 | 7.85 |  |  |  |  |  | COc1ccc(Sc2ccccc2N)c(CN(C)C)c1
